The values that follow come from ChEMBL document CHEMBL1159098, “A new series of flavones, thioflavones, and flavanones as selective monoamine oxidase-B inhibitors” (Bioorg Med Chem, 2010).

As a reminder, the IC50 is the concentration needed to halve the response being measured. Read a high IC50 as a need for much substance. Broadly, the inhibition is the drop in the measured response relative to a control, in per cent.

Series [1] deals with T1, Amine oxidase [flavin-containing] A (Homo sapiens, UniProt P21397).
T1 sequence (P21397 whole entry): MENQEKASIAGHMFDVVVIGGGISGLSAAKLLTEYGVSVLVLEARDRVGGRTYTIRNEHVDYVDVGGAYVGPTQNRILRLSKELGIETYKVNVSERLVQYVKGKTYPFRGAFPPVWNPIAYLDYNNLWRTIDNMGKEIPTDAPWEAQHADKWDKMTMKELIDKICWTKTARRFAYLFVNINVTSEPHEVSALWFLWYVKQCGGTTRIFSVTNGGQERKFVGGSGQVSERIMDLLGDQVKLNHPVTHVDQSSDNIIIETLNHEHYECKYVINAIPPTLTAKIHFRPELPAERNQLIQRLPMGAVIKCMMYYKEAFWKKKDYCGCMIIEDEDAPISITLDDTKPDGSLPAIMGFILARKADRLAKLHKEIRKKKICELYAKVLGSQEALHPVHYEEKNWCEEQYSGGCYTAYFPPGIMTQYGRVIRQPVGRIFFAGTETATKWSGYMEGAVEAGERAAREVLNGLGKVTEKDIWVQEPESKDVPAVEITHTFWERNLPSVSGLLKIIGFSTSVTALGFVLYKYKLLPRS
In words: Inhibition of human recombinant MAOA expressed in BTI-TN-5B1-4 cells at 100 uM by para-tyramine oxidation assay. Format: cell-based. Particulars: for inhibition (INH): human, bti-tn-5b1-4, 100 µM; for inhibition at 100 µM: BTI-TN-5B1-4, human; call rule not given here.

The target in series [2] is T2, Amine oxidase [flavin-containing] B (Homo sapiens, UniProt P27338).
T2 sequence (P27338 whole entry): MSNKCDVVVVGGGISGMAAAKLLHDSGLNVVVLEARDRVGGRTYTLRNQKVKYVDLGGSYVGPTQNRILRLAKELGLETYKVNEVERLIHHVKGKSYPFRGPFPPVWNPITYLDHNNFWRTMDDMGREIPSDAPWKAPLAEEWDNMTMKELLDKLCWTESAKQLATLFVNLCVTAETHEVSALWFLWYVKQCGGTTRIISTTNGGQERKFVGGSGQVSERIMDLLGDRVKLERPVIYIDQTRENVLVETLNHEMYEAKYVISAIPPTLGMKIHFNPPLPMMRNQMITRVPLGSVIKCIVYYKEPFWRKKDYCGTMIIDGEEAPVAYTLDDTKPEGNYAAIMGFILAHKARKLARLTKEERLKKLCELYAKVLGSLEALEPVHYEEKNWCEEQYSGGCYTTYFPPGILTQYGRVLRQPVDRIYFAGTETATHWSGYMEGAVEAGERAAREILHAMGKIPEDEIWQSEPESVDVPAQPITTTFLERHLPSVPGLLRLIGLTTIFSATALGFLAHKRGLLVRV
Format: cell-based, BTI-TN-5B1-4.

The species named for series [3] is Homo sapiens. In words: Selectivity for human MAOB over human MAOA. An outline of the steps:
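Selectivity index = IC50(hMAO-A)/IC50(hMAO-B), both from Amplex Red/p-tyramine fluorimetric assays on insect-cell recombinant enzymes.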

Series [4] has as its target T2, Amine oxidase [flavin-containing] B. In words: Inhibition of human recombinant MAOB expressed in BTI-TN-5B1-4 cells at 100 uM by para-tyramine oxidation assay. The series is classed as cell-based. Particulars: for inhibition at 100 µM: BTI-TN-5B1-4, human; for inhibition (INH): human, bti-tn-5b1-4, 100 µM.

In the case of `O=c1cc(-c2ccc(F)cc2)oc2cc(F)ccc12`, in series [1], the “inhibition (INH)” value is “Not Active”.
As to `O=C1CC(c2ccc(F)cc2)Oc2cc(F)ccc21` (racemic), the “inhibition (INH)” value in series [1] is reported as “Not Active”. In series [2], this compound registered an IC50 of 0.67 µM. For the same compound, the Ratio IC50 in series [3] is > 149.
`COc1ccc(-c2cc(=S)c3ccc(C)cc3o2)cc1`: in series [1], the “inhibition (INH)” value was “Not Active”. Also, the inhibition at 100 µM in series [4] worked out at 40%.
Turning to `Cc1ccc(-c2cc(=O)c3ccccc3o2)cc1`, in series [1], the “inhibition (INH)” value is listed as “Not Active”. This compound also came in with an IC50 in series [2] of 2.38 µM. Moreover, in series [3], the Ratio IC50 is > 42.
The matching figures for `Cc1ccc(-c2cc(=O)c3ccc(F)cc3o2)cc1`: “Not Active”, 4.33 µM and > 23.
The matching figures for `COc1ccc2c(c1)OC(c1ccccc1)CC2=O` (racemic): “Not Active”, 1.47 µM and > 68.
For `Cc1ccc([C@H]2CC(=O)c3ccc(C)cc3O2)cc1` the same measures were “Not Active”, 0.53 µM and > 189.
Consider `Cc1ccc(-c2cc(=O)c3ccc(C)cc3o2)cc1`, for which the inhibition at 100 µM in series [1] and in series [4] was 40% each time.
In the case of `COc1ccc(C2CC(=O)c3ccc(F)cc3O2)cc1` (racemic), the “inhibition (INH)” value in series [1] is listed as “Not Active”. Besides, in series [2], the IC50 turned out to be 0.17 µM. The Ratio IC50 in series [3] was > 588.
For the compound `Cc1ccc2c(=S)cc(-c3ccccc3)oc2c1`, in series [1], the “inhibition (INH)” value is “Not Active”. Moreover, in series [4], the inhibition at 100 µM was determined as 40%.
Turning to `Cc1ccc(-c2cc(=S)c3ccc(F)cc3o2)cc1`, in series [1], the inhibition at 100 µM was 40%. Besides, the IC50 in series [2] stood at 1.61 µM. The Ratio IC50 in series [3] was > 62.
For `COc1ccc(-c2cc(=O)c3ccccc3o2)cc1` [4'-METHOXYFLAVONE] the same measures were 40%, 27.9 µM and > 3.6.
Consider `S=c1cc(-c2ccccc2)oc2ccccc12`, for which the “inhibition (INH)” value in series [1] is recorded as “Not Active”. The inhibition at 100 µM in series [4] was determined as 40%.
Turning to `Cc1ccc(-c2cc(=S)c3ccc(C)cc3o2)cc1`, in series [1], the “inhibition (INH)” value is recorded as “Not Active”. In addition, in series [2], the IC50 worked out at 6.72 µM. Besides, the Ratio IC50 in series [3] is > 15.
For `O=C1CC(c2ccccc2)Oc2cc(F)ccc21` (racemic) the same measures were “Not Active”, 3.77 µM and > 27.
For `Fc1ccc(-c2cc(=S)c3ccc(F)cc3o2)cc1` the same measures were “Not Active”, 6.89 µM and > 15.
Take `COc1ccc(-c2cc(=O)c3ccc(C)cc3o2)cc1`: the inhibition at 100 µM in series [1] and in series [4] was 40% in each case.
On to `COc1ccc2c(c1)OC(c1ccc(C)cc1)CC2=O` (racemic), for which the “inhibition (INH)” value in series [1] is recorded as “Not Active”. For the same compound, the 50% inhibitory concentration (IC50) in series [2] came to 0.55 µM. Moreover, in series [3], the Ratio IC50 is > 182.
For the compound `O=C1CC(c2ccccc2)Oc2ccccc21` (racemic) [FLAVANONE], the “inhibition (INH)” value in series [1] is on record as “Not Active”. Moreover, 2.87 µM corresponded to half-maximal inhibition in series [2] (IC50). Further, the Ratio IC50 in series [3] is > 35.
Take `COc1ccc2c(c1)O[C@@H](c1ccc(F)cc1)CC2=O`: the “inhibition (INH)” value in series [1] is given as “Not Active”. This compound registered a half-inhibitory concentration (IC50) in series [2] of 0.2 µM. Besides, in series [3], the Ratio IC50 was > 500.
For the compound `COc1ccc(-c2cc(=O)c3ccc(F)cc3o2)cc1`, in series [1], the inhibition at 100 µM worked out at 40%. This compound registered an IC50 in series [2] of 1.34 µM. For the same compound, the Ratio IC50 in series [3] was > 75.
As for `Fc1ccc(-c2cc(=S)c3ccccc3o2)cc1`, the “inhibition (INH)” value in series [1] and in series [4] was “Not Active” throughout.
Regarding `Fc1ccc2c(=S)cc(-c3ccccc3)oc2c1`, the inhibition at 100 µM in series [1] and in series [4] was 40% throughout.
With `Cc1ccc2c(c1)OC(c1ccccc1)CC2=O` (racemic), the “inhibition (INH)” value in series [1] was “Not Active”. Moreover, the IC50 in series [2] came to 3.62 µM. Besides, the Ratio IC50 in series [3] is > 28.
The matching figures for `COc1ccc(-c2cc(=O)c3ccc(OC)cc3o2)cc1` [4,7-DIMETHOXYFLAVONE]: “Not Active”, 49.7 µM and > 2.
On to `Cc1ccc(C2CC(=O)c3ccc(C)cc3O2)cc1` (racemic), for which the “inhibition (INH)” value in series [1] was “Not Active”. In addition, it took 0.5 µM to reach half-maximal inhibition in series [2] (IC50). The Ratio IC50 in series [3] is > 200.
Turning to `COc1ccc2c(=S)cc(-c3ccc(F)cc3)oc2c1`, the “inhibition (INH)” value in series [1] was “Not Active”. The inhibition at 100 µM in series [4] was determined as 40%.
For the compound `COc1ccc(-c2cc(=S)c3ccccc3o2)cc1`, the inhibition at 100 µM in series [1] came to 40%. In addition, in series [2], the midpoint of inhibition, the IC50, lay at 0.48 µM. The Ratio IC50 in series [3] is > 208.
For the compound `Cc1ccc(C2CC(=O)c3ccccc3O2)cc1` (racemic), the “inhibition (INH)” value in series [1] is reported as “Not Active”. In addition, the IC50 in series [2] was determined as 2.07 µM. For the same compound, the Ratio IC50 in series [3] is > 48.
The matching figures for `COc1ccc(C2CC(=O)c3ccc(OC)cc3O2)cc1` (racemic) [LIQUIRITIGENIN DIMETHYL ETHER]: “Not Active”, 7.18 µM and > 14.
Regarding `COc1ccc(-c2cc(=S)c3ccc(F)cc3o2)cc1`, in series [1], the “inhibition (INH)” value is recorded as “Not Active”. The inhibition at 100 µM in series [4] was determined as 40%.
In the case of `O=c1cc(-c2ccccc2)oc2cc(F)ccc12` [7-FLUOROFLAVONE], in series [1], the inhibition at 100 µM came out at 40%. Moreover, the IC50 in series [2] amounted to 12.9 µM. Moreover, in series [3], the Ratio IC50 was > 7.7.
Turning to `Cc1ccc2c(=O)cc(-c3ccccc3)oc2c1` [7-METHYLFLAVONE], the “inhibition (INH)” value in series [1] and in series [4] was “Not Active” in each case.
Take `Cc1ccc2c(=S)cc(-c3ccc(F)cc3)oc2c1`: in series [1], the “inhibition (INH)” value is recorded as “Not Active”. Moreover, the inhibition at 100 µM in series [4] was found to be 40%.
As for `COc1ccc2c(=O)cc(-c3ccc(C)cc3)oc2c1`, the “inhibition (INH)” value in series [1] was “Not Active”. Also, in series [2], the IC50 stood at 11.3 µM. The Ratio IC50 in series [3] was > 8.8.
As to `COc1ccc2c(=S)cc(-c3ccccc3)oc2c1`, the “inhibition (INH)” value in series [1] was “Not Active”. Further, in series [4], the inhibition at 100 µM worked out at 40%.
With `Cc1ccc([C@@H]2CC(=O)c3ccc(C)cc3O2)cc1`, in series [1], the “inhibition (INH)” value is on record as “Not Active”. This compound had an IC50 in series [2] of 0.59 µM. For the same compound, the Ratio IC50 in series [3] was > 169.
For `O=C1CC(c2ccc(F)cc2)Oc2ccccc21` (racemic) the same measures were “Not Active”, 4.41 µM and > 23.
For `COc1ccc(C2CC(=O)c3ccc(C)cc3O2)cc1` (racemic) the same measures were “Not Active”, 3.35 µM and > 30.
Consider `COc1ccc2c(=S)cc(-c3ccc(C)cc3)oc2c1`, for which, in series [1], the inhibition at 100 µM was 40%. The same compound gave an IC50 in series [2] of 7.61 µM. The Ratio IC50 in series [3] was > 13.
In the case of `Cc1ccc(C2CC(=O)c3ccc(F)cc3O2)cc1` (racemic), in series [1], the “inhibition (INH)” value was “Not Active”. Half-maximal inhibition in series [2] (IC50) required 0.16 µM. In series [3], the Ratio IC50 is > 625.
As for `Cc1ccc(-c2cc(=S)c3ccccc3o2)cc1`, in series [1], the “inhibition (INH)” value is on record as “Not Active”. Moreover, the midpoint of inhibition in series [2], the IC50, lay at 6.69 µM. In addition, in series [3], the Ratio IC50 is > 15.
The matching figures for `COc1ccc2c(c1)O[C@H](c1ccc(F)cc1)CC2=O`: “Not Active”, 0.16 µM and > 625.
On to `COc1ccc2c(c1)OC(c1ccc(F)cc1)CC2=O` (racemic), for which the “inhibition (INH)” value in series [1] was “Not Active”. This compound registered an IC50 in series [2] of 0.17 µM. In addition, the Ratio IC50 in series [3] is > 588.
Consider `COc1ccc2c(=O)cc(-c3ccc(F)cc3)oc2c1`, for which, in series [1], the “inhibition (INH)” value was “Not Active”. Besides, it took 5.14 µM to reach half-maximal inhibition in series [2] (IC50). Further, in series [3], the Ratio IC50 was > 19.
The matching figures for `COc1ccc(-c2cc(=S)c3ccc(OC)cc3o2)cc1`: “Not Active”, 3.34 µM and > 30.
As for `COc1ccc(C2CC(=O)c3ccccc3O2)cc1` (racemic), the “inhibition (INH)” value in series [1] is given as “Not Active”. Also, half-maximal inhibition in series [2] (IC50) required 2.2 µM. For the same compound, the Ratio IC50 in series [3] was > 45.
